The test system of data set [1] is Mus musculus. Briefly: Toxicity in nude BALB/c mouse xenografted with FU-resistant human HCT8 cells assessed as abnormal size changes in lung at 17.8 to 35.7 umol/kg administered as via oral gavage daily for 21 days. Format: organism-based, HCT-8. Conditions: in vivo, 504 h. In outline: (§1)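 Male BALB/c nude mice aged 6-8 weeks, implanted s.c. in the right flank with HCT-8/5-FU cells (2 × 10^6). Once tumors reached 180-200 mm3 (days 9-11), randomized to daily gavage for 21 days in cremophor-EL/DMSO/PBS (1:1:8), 0.2 mL. At the end, liver, kidney, lung and heart checked for size, colour and weight. n = 8 per group.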
Background: Xenograft models place foreign cells or tissue in a host animal.

The subject of data set [2] is Mus musculus. The data set is described as follows: Toxicity in ICR mouse assessed as general activity changes at 0.60 x 10^3 to 2.38 x 10^3 umol/kg administered as single dose via oral gavage measured up to 14 days post treatment. It is filed as organism-based. As to conditions: in vivo, 336 h. In outline: (§2)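 Adult ICR mice of either sex were randomised and given a single oral gavage dose of 500, 1000, 1500 or 2000 mg/kg in cremophor-EL/DMSO/PBS (1:1:8). Survival, behaviour, water and food intake, body weight and activity were monitored for up to 14 days. Body weights were taken on days 0, 7 and 14.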

For data set [3], the system named is HCT-8. The data set is described as follows: Inhibition of MRP1 protein expression in FU-resistant human HCT8 cells at 0.25 to 1 uM incubated for 24 hrs by Western blotting method. Format: functional, cell-based. In short, it runs like this:
(§3)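 Cells (1 x 10^6) grown 24 h in 6 cm dishes, then exposed in duplicate for 24 h to 0.25, 0.5 or 1 µM compound, with or without PTIO. Lysates (20 µg/lane) were run on 7.5% SDS-PAGE, blotted to PVDF and blocked in 5% milk. HRP secondaries with ECL detection; bands quantified by densitometry against β-actin or GAPDH. Three separate experiments, mean ± SD.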
A general note: Immunoblotting shows a protein as a band on a membrane.

Data set [4] has as its system Mus musculus. The data set is described as follows: Toxicity in male ICR mouse assessed as body weight level at 2.38 x 10^3 umol/kg administered as single dose via oral gavage measured on day 7 post treatment (reference value: 19.8 +/- 0.92 g). It is filed as organism-based. As to conditions: in vivo.
For data set [5], the system named is HCT-8. Briefly: Antiproliferative activity against 5-FU resistant human HCT8 cells assessed as inhibition of cell proliferation at 0.125 to 0.5 uM incubated for 72 hrs after 24 hrs of pre-treatment with 0.75 uM and 1 .5 uM pepT1 substrate Gly-Sar by MTT assay. Format: functional, cell-based. In short, it runs like this: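 Cells pretreated with or without Gly-Sar (0.75 or 1.5 µM) for 24 h, then given a range of compound concentrations for 72 h. Proliferation inhibition measured by MTT.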
A general note: Tetrazolium assays rely on reduction of a dye to a coloured formazan, in cell work by metabolically active cells.

Data set [6] deals with Mus musculus. The data set is described as follows: Toxicity in ICR mouse assessed as abnormality in drinking behavior at 0.60 x 10^3 to 2.38 x 10^3 umol/kg administered as single dose via oral gavage measured up to 14 days post treatment. As to conditions: in vivo, 336 h. Format: organism-based. In outline: as §2
Data set [7] deals with HCT-8. The data set is described as follows: Induction of nitric oxide release in human HCT8 cells at 150 uM incubated for 150 mins after 150 mins of pre-treatment with 0.75 uM to 192 uM pepT1 substrate Gly-Sar by Griess assay. Format: functional, cell-based. In short, it runs like this: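 Cells pretreated with Gly-Sar (0.75–192 µM, nine levels) for 150 min, then given compound at 150 µM for 150 min. Intracellular nitrite in lysates measured with Griess reagent (10 min, 37 °C, 540 nm) against a sodium nitrite standard curve. Mean ± SD of three experiments.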

A short description of data set [8]: Antitumor activity against FU-resistant human HCT8 cells xenografted in nude BALB/c mouse assessed as reduction in tumor weight at 17.8 umol/kg administered as via oral gavage daily for 21 days. It is filed as functional. Conditions: HCT-8, po, 504 h. In outline:
(§4)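 Male BALB/c nude mice, 6–8 weeks old, inoculated s.c. in the right flank with HCT-8/5-FU cells (2 × 10^6). Once tumors reached 180–200 mm3 (days 9–11), mice were randomized (n = 8) to daily oral gavage for 21 days in cremophor-EL/DMSO/PBS (1:1:8). Tumor volume = W2(L/2), caliper-measured every other day, blinded; tumors weighed at end.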

The target in data set [9] is Signal transducer and activator of transcription 3 (Homo sapiens) (UniProt P40763). Briefly: Inhibition of STAT3 protein phosphorylation in FU-resistant human HCT8 cells at 0.25 to 1 uM incubated for 24 hrs by Western blotting method. It is filed as cell-based. As to conditions: HCT-8. In outline:
as §3

Data set [10] relates to HCT-8. Briefly: Inhibition of HIF-1alpha protein expression in FU-resistant human HCT8 cells at 0.25 to 1 uM incubated for 24 hrs by Western blotting method. It is filed as functional, cell-based. In short, it runs like this: as §3
Data set [11] relates to HCT-8. Briefly: Induction of apoptosis in human HCT8 cells incubated for 24 hrs by FITC-Annexin-V and propidium iodide staining based flow cytometry. It is filed as functional, cell-based.
In data set [12] the target is T1, Multidrug resistance-associated protein 1 (Homo sapiens, UniProt P33527). The data set is described as follows: Induction of nitrosylation of MRP1 protein in FU-resistant human HCT8 cells at 0.25 to 1 uM incubated for 24 hrs by Western blotting method. Format: cell-based. As to conditions: hct-8, 24 h. In outline: (§5)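 HCT-8/5-FU cells (1 × 10^6) treated in duplicate for 24 h with 0.25, 0.5 or 1 µM test compound or 1 µM reference, with or without PTIO. Lysates immunoprecipitated overnight at 4 °C with anti-nitrotyrosine antibody on protein G beads. Eluates blotted with specific anti-Pgp, anti-MRP1 or anti-BCRP antibodies and quantified by densitometry. Mean ± SD of three experiments.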

The test system of data set [13] is HCT-8. The data set is described as follows: Antiproliferative activity against human HCT8 cells assessed as inhibition of cell proliferation at 0.25 uM after 24 hrs by MTT assay. Format: functional, cell-based.
In data set [14] the test system is Mus musculus. The data set is described as follows: Toxicity in nude BALB/c mouse xenografted with FU-resistant human HCT8 cells assessed as abnormal size changes in liver at 17.8 to 35.7 umol/kg administered as via oral gavage daily for 21 days. As to conditions: in vivo, 504 h. It is filed as organism-based, HCT-8. In outline: as §1
Data set [15] has as its system Mus musculus. The data set is described as follows: Toxicity in nude BALB/c mouse xenografted with FU-resistant human HCT8 cells assessed as abnormal color changes in heart at 17.8 to 35.7 umol/kg administered as via oral gavage daily for 21 days. It is filed as organism-based, HCT-8. As to conditions: in vivo, 504 h. In outline:
as §1

In data set [16] the test system is Mus musculus. The data set is described as follows: Toxicity in nude BALB/c mouse xenografted with FU-resistant human HCT8 cells assessed as abnormal color changes in kidney at 59.4 umol/kg administered as via oral gavage daily for 21 days. Format: organism-based, HCT-8. As to conditions: in vivo, 504 h. In short, it runs like this: as §1
The target in data set [17] is RAC-alpha serine/threonine-protein kinase (Homo sapiens) (UniProt P31749). The data set is described as follows: Inhibition of AKT protein phosphorylation in FU-resistant human HCT8 cells at 1 uM incubated for 24 hrs by Western blotting method. As to conditions: HCT-8. It is filed as cell-based. In outline:
as §3

The target of data set [18] is T1, Multidrug resistance-associated protein 1. Briefly: Induction of nitrosylation of MRP1 protein in FU-resistant human HCT8 cells at 1 uM incubated for 24 hrs by Western blotting method. Conditions: hct-8, 24 h. Format: cell-based. In short, it runs like this:
as §5

Data set [19] concerns Mus musculus. Briefly: Toxicity in nude BALB/c mouse xenografted with FU-resistant human HCT8 cells assessed as abnormal color changes in heart at 59.4 umol/kg administered as via oral gavage daily for 21 days. Format: organism-based, HCT-8. As to conditions: in vivo, 504 h. In outline:
as §1

A short description of data set [20]: Antitumor activity against FU-resistant human HCT8 cells xenografted in nude BALB/c mouse assessed as reduction in tumor weight at 59.4 umol/kg administered as via oral gavage daily for 21 days. As to conditions: HCT-8, po, 504 h. Format: functional. In outline:
as §4

Data set [21] relates to HCT-8. Briefly: Inhibition of HIF-1alpha protein expression in FU-resistant human HCT8 cells at 1 uM incubated for 24 hrs by Western blotting method. Format: functional, cell-based. In short, it runs like this: as §3
Data set [22] concerns the target Signal transducer and activator of transcription 3 (Homo sapiens) (UniProt P40763). The data set is described as follows: Inhibition of STAT3 protein phosphorylation in human HCT8 cells at 1 uM incubated for 24 hrs by Western blotting method. As to conditions: HCT-8. It is filed as cell-based. In short, it runs like this:
as §3

In data set [23] the test system is HCT-8. Briefly: Inhibition of ERK protein phosphorylation in FU-resistant human HCT8 cells at 1 uM incubated for 24 hrs by Western blotting method. Format: cell-based. In outline:
as §3

Active and inactive are the calls of the source. No cut-off for these calls is given here.

T1 sequence (P33527 whole entry): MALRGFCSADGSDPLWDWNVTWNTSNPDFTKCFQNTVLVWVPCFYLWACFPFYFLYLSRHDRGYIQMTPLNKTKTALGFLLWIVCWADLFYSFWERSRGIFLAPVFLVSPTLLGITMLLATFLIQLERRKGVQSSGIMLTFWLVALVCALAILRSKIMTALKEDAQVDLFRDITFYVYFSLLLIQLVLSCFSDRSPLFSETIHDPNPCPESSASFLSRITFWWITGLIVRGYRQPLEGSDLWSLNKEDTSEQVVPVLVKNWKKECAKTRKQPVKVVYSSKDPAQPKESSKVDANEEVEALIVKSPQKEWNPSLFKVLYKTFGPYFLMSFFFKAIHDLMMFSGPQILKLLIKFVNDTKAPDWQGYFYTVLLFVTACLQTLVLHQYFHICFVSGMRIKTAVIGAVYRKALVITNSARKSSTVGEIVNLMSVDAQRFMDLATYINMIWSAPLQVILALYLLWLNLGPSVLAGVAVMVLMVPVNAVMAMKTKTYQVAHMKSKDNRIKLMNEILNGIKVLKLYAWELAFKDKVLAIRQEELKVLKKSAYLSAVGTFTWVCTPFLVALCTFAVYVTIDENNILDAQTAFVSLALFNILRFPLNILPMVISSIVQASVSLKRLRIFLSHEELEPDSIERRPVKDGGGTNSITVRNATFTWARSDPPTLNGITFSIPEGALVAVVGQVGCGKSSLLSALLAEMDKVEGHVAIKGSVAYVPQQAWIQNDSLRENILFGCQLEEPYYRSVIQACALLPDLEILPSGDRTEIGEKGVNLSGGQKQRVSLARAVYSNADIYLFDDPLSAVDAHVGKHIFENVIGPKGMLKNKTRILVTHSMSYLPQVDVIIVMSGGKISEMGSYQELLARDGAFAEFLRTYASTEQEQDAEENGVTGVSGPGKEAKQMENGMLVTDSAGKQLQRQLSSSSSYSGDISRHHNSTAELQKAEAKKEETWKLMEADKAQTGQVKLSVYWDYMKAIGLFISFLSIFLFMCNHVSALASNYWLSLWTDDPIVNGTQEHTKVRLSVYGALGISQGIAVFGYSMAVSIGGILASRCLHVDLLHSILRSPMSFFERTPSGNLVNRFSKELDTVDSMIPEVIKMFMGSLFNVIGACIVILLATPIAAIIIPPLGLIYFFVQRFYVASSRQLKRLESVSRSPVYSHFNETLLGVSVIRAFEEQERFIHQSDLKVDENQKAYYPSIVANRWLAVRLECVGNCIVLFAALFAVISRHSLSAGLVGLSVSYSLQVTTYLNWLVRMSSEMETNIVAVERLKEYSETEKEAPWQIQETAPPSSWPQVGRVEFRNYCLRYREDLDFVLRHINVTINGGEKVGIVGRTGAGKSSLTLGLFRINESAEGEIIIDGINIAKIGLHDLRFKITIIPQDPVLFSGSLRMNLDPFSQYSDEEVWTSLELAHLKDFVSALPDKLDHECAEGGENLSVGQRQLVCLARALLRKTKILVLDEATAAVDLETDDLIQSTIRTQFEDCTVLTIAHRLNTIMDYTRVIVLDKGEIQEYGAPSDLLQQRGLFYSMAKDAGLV
Chain of Signal transducer and activator of transcription 3 (Homo sapiens) (P40763 whole entry): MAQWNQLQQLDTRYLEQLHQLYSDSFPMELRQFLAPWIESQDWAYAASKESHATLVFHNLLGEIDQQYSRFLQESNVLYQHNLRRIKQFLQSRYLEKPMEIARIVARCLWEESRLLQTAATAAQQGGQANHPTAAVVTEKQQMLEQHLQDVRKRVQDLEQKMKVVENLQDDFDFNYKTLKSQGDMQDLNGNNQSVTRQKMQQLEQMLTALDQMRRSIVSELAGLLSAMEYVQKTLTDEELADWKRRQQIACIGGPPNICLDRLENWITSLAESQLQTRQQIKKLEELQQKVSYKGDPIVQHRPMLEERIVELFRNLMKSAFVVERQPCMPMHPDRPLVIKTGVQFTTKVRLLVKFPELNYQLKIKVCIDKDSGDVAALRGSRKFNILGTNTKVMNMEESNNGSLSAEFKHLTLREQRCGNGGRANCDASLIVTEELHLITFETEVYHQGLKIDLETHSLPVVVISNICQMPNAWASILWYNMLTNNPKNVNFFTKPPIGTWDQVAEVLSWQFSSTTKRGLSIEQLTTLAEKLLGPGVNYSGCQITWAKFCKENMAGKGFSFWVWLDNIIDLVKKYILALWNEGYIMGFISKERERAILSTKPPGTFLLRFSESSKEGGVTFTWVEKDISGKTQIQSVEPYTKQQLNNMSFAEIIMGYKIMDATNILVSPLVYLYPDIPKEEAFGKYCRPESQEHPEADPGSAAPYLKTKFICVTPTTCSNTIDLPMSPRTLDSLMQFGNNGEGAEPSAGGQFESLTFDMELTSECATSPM
Chain of RAC-alpha serine/threonine-protein kinase (Homo sapiens) (P31749 whole entry): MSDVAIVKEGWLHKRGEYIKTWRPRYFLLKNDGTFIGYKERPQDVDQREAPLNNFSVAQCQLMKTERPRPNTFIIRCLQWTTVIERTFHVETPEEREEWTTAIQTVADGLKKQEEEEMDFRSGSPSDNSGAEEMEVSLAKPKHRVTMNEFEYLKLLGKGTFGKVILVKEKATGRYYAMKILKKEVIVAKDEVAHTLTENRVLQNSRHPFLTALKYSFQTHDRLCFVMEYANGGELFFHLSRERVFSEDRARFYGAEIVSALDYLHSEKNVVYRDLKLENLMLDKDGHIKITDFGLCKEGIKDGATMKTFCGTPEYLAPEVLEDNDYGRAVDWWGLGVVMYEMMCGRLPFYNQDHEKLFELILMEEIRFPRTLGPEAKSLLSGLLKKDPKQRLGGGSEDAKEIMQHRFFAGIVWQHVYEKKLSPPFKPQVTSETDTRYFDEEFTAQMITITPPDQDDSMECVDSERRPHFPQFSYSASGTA

A word on the inhibition in vivo: it is the percentage by which the read-out fell short of the control. As to `CC1(C)CC[C@]2(C(=O)NCC(=O)OCC#CCOc3no[n+]([O-])c3S(=O)(=O)c3ccccc3)CC[C@]3(C)[C@H](C(=O)C=C4[C@@]5(C)C=C(C#N)C(=O)C(C)(C)[C@@H]5CC[C@]43C)[C@@H]2C1`, the Activity result was “Non-toxic” in data set [1]; “Non-toxic” in data set [2]; 26.7 g in [4]; “Non-toxic” in data set [6]; “Dose-dependent effect” in data set [11]; “Dose-dependent effect” in [12]. Moreover, the Activity entry in [14] and in data set [15] was “Non-toxic” in each case. The inhibition entry in data set [3], in [9] and in data set [10] was “Dose-dependent effect” in each case. The inhibition result in data set [5] was “inactive”. Moreover, the result in data set [7] was inactive. Besides, the inhibition in vivo at 17.8 µmol/kg in data set [8] is 49.2%. Moreover, the result in data set [13] was Active.

For `COC(=O)[C@]12CCC(C)(C)C[C@H]1[C@H]1C(=O)C=C3[C@@]4(C)C=C(C#N)C(=O)C(C)(C)[C@@H]4CC[C@@]3(C)[C@]1(C)CC2` [BARDOXOLONE METHYL], the figures for the Activity result in data set [16], in [18] and in data set [19] were “Non-toxic”, “Not Active” and “Non-toxic”, respectively. Also, the inhibition result in [17], in data set [21], in data set [22] and in [23] was “Active” throughout. Also, the inhibition in vivo at 59.4 µmol/kg in [20] amounted to 58.4%.
